The source made the active and inactive calls.
Tests used:
[1] = target: Voltage-gated potassium channel, KQT; KCNQ2(Kv7.2)/KCNQ3(Kv7.3) (Homo sapiens, UniProt O43525+O43526); assay: Activation of KCNQ2/KCNQ3 expressed in CHO cells by isotopic efflux assay; type: cell-based
Summary of the method: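 86Rb+ flux in K+-channel-expressing cells loaded by culture in 86RbCl, then washed in EBSS. Preincubated with drug (0.01-30 μM in EBSS), then efflux stimulated by submaximal KCl (generally 7-20 mM) with drug still present. Supernatant and SDS lysate counted by Cherenkov. Percent efflux normalized to high-KCl (generally 30-135 mM) maximum. EC50 from eight-point half-log curves; mean of 2-4 determinations ± SEM.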

Mus musculus [2] = assay: Anticonvulsant activity against maximal electroshock-induced seizures in CD1 mouse model at 10 mg/kg, po treated 30 mins before electroshock application; type: functional, organism-based; set-up: dose 10 mg/kg
Summary of the method: (§1)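 Male CD-1 mice dosed po (10 mL/kg in 5% DMSO/95% of 0.5% HPMC/1% Tween 80) 30 min before corneal electroshock at 50 mA for 0.2 s, with 1% proparacaine in each eye. Latency to hindlimb extension recorded to 0.1 s. No extension within 6 s scored as protected (latency 6 s). Reported as protected/tested (8 per group), or EC50 derived from latency scores.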

Mus musculus [3] = assay: Anticonvulsant activity against maximal electroshock-induced seizures in CD1 mouse model at 20 mg/kg, po treated 30 mins before electroshock application; type: functional, organism-based; set-up: dose 20 mg/kg; summary of the method: as §1
Rattus norvegicus [4] = assay: Analgesic activity in Sprague-Dawley rat assessed as reduction of spinal nerve ligation-induced allodynia score at 100 mg/kg, iv; type: functional; set-up: scale not given: the % may be the effect or the level left
Summary of the method: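 L5 spinal nerve ligation (4.0 silk, distal to DRG, halothane anesthesia) in male Sprague-Dawley rats, with 2-3 weeks recovery. Tactile allodynia read as von Frey paw withdrawal threshold on a wire mesh floor, capped at 15 g. Baseline measured right before dosing; behaviour tested 1 and 2 h after administration.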

Rattus norvegicus [5] = assay: Antinociceptive activity in formalin-treated Sprague-Dawley rat model assessed as reduction in hind paw flinches at 100 mg/kg, iv measured during 11 to 60 mins of phase 2 flinches; type: functional; set-up: scale not given: the % may be the effect or the level left
Summary of the method: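 Formalin test in male Sprague-Dawley rats fitted with a 0.5 g metal band on the right hind paw. Rats received 50 μL of 2.5% formalin sc into the dorsal right hind paw and were placed unrestrained over an electromagnetic detector. Flinches were counted for 60 min, with phase II defined as 11-60 min.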

Rattus norvegicus [6] = assay: Antinociceptive activity in formalin-treated Sprague-Dawley rat model assessed as reduction in hind paw flinches at 17 mg/kg, po measured during 11 to 60 mins of phase 2 flinches; type: functional; set-up: scale not given: the % may be the effect or the level left
Summary of the method: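 Male Sprague-Dawley rats dosed po in 0.5% methylcellulose 1 h before assay. A 0.5 g metal band was glued to the right hind paw 1 h beforehand. 2.5% formalin (50 μL) was injected sc into the dorsal right hind paw. An electromagnetic detector counted flinches for 60 min; phase II is 11-60 min post-injection.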

Rattus norvegicus [7] = assay: Analgesic activity in Sprague-Dawley rat assessed as reduction of spinal nerve ligation-induced allodynia score at 10 mg/kg, po; type: functional; set-up: scale not given: the % may be the effect or the level left
Summary of the method: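 Male Sprague-Dawley rats; L5 spinal nerve tightly ligated with 4.0 silk distal to the DRG under halothane, then 2-3 weeks recovery. Dosed po in 0.5% methylcellulose. Von Frey tactile withdrawal thresholds measured on a wire mesh floor, top threshold 15 g. Baseline taken just before dosing; testing at 1 and 2 h post-dose.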

Mus musculus [8] = assay: Anticonvulsant activity against maximal electroshock-induced seizures in CD1 mouse model at 30 mg/kg, po treated 30 mins before electroshock application; type: functional, organism-based; set-up: dose 30 mg/kg; summary of the method: as §1
Rattus norvegicus [9] = assay: Anticonvulsant activity in po dosed Sprague-Dawley rat assessed as inhibition of pentylenetetrazole-induced seizure treated 30 mins before PTZ challenge; type: functional, organism-based
Summary of the method: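 Male Sprague-Dawley rats received compound po in 0.5% methylcellulose (1 mL/kg) 30 min before PTZ 85 mg/kg sc. Latency to tonic-clonic seizure timed from PTZ injection. No seizure within 15 min scored as protected (latency 15 min). EC50 derived from latency scores.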

Mus musculus [10] = assay: Anticonvulsant activity against maximal electroshock-induced seizures in CD1 mouse model at 30 mg/kg, ip treated 15 mins before electroshock application; type: functional, organism-based; set-up: dose 30 mg/kg
Summary of the method: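 Male CD-1 mice dosed ip at 30 mg/kg (10 mL/kg in 5% DMSO/95% of 0.5% HPMC/1% Tween 80) 15 min before corneal electroshock (50 mA, 0.2 s, 1% proparacaine in eyes). Hindlimb extension latency measured; no extension by 6 s counted as protected. Reported as protected/tested out of 8 mice.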

Sequence of Voltage-gated potassium channel, KQT; KCNQ2(Kv7.2)/KCNQ3(Kv7.3) (O43526 whole entry): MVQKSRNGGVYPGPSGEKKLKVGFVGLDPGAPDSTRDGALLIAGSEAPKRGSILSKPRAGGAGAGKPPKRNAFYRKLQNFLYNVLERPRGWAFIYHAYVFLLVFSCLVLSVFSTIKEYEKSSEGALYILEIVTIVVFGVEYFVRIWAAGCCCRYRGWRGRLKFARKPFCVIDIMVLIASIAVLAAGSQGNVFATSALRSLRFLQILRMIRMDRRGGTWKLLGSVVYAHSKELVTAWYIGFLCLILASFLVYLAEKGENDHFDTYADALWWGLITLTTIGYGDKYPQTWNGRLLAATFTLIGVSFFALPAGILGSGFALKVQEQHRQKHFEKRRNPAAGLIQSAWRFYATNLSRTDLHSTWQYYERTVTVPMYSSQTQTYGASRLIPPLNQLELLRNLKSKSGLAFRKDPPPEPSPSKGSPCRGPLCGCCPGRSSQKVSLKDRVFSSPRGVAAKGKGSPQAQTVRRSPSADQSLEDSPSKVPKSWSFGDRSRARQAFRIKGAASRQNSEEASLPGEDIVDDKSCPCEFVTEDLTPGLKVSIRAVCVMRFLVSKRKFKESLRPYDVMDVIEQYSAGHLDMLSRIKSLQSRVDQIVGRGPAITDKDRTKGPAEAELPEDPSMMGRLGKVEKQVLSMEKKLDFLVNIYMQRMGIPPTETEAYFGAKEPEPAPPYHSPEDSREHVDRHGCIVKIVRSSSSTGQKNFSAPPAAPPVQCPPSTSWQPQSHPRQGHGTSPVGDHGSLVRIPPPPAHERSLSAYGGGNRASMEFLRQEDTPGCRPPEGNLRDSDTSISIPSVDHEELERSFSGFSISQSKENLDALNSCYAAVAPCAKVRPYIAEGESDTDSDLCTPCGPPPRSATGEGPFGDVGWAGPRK
Sequence of Voltage-gated potassium channel, KQT; KCNQ2(Kv7.2)/KCNQ3(Kv7.3) (O43525 whole entry): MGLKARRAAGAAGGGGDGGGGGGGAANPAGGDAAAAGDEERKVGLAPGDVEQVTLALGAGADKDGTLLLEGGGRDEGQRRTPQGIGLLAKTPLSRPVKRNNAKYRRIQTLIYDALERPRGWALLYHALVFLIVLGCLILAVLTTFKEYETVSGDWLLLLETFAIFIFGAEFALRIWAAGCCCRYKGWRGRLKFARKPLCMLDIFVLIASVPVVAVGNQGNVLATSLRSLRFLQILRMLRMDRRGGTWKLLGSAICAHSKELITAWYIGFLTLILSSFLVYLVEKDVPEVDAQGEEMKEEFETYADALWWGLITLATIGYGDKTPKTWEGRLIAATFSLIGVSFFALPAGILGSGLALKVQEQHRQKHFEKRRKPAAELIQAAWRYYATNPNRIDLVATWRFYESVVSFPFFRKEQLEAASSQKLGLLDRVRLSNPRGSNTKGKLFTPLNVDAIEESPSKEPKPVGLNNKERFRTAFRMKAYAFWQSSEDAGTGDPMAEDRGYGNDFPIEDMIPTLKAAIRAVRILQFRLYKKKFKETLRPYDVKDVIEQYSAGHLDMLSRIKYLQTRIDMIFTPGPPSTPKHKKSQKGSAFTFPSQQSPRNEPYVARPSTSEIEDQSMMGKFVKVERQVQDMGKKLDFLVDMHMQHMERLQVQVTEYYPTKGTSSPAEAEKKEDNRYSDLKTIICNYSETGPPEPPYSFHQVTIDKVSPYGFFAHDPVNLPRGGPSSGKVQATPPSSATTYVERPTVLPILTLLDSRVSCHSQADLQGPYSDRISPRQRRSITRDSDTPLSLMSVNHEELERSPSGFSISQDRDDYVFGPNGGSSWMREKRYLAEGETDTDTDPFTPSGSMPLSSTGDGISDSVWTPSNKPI

## Cn1/c(=N/NC(=O)C23CC4CC(CC(C4)C2)C3)sc2cc(F)cc(F)c21
[1]
  EC50: 0.16 µM

## Cn1/c(=N/NC(=O)C2CCCO2)sc2cc(OC(F)(F)F)ccc21 (centres undefined)
[1]
  EC50: 5.57 µM

## Cn1/c(=N/NC(=O)c2ccc(F)cc2)sc2cc(OC(F)(F)F)ccc21
[1]
  EC50: 0.044 µM

## Cn1/c(=N/NC(=O)OC(C)(C)C)sc2cc(OC(F)(F)F)ccc21
[1]
  EC50: 0.023 µM
Mus musculus [2]
  Activity: Active

## CN(/N=c1\sc2ccccc2n1C)C(=O)C12CC3CC(CC(C3)C1)C2
[1]
  EC50: > 10 µM

## Cn1/c(=N/NC(=O)C2CCCC2)sc2cc(OC(F)(F)F)ccc21
[1]
  EC50: 0.062 µM
Mus musculus [3]
  Activity: inactive

## Cn1/c(=N/NC(=O)c2cccc(F)c2)sc2cc(OC(F)(F)F)ccc21
[1]
  EC50: 0.1 µM

## NCC1(CC(=O)O)CCCCC1 [GABAPENTIN]
Rattus norvegicus [4]
  Activity: 70%
Rattus norvegicus [5]
  Activity: 61%

## Cn1/c(=N/NC(=O)C23CC4CC(CC(C4)C2)C3)sc2c(C(F)(F)F)cccc21
[1]
  EC50: 2.08 µM

## Cn1/c(=N/NC(=O)C2CCOC2)sc2cc(OC(F)(F)F)ccc21 (centres undefined)
[1]
  EC50: 6.73 µM

## Cn1/c(=N/NC(=O)C23CC4CC(CC(C4)C2)C3)sc2ccccc21
[1]
  EC50: 0.027 µM

## CCOC(=O)Nc1ccc(NCc2ccc(F)cc2)cc1N [EZOGABINE]
Rattus norvegicus [6]
  Activity: 49%
Rattus norvegicus [7]
  Activity: 0%

## Cn1/c(=N/NC(=O)C23CC4CC(CC(C4)C2)C3)sc2cc(F)ccc21
[1]
  EC50: 0.028 µM
Mus musculus [8]
  Activity: inactive

## Cn1/c(=N/NC(=O)C(C)(C)C)sc2cc(OC(F)(F)F)ccc21
[1]
  EC50: 0.71 µM
Mus musculus [2]
  Activity: inactive
Rattus norvegicus [9]
  EC50: 3.8 mg/kg

## Cn1/c(=N/NC(=O)C23CC4CC(CC(C4)C2)C3)sc2cccc(F)c21
[1]
  EC50: 0.38 µM

## Cn1/c(=N/NC(=O)C23CC4CC(CC(C4)C2)C3)sc2c(F)cccc21
[1]
  EC50: 0.098 µM
Mus musculus [3]
  Activity: inactive

## CCn1/c(=N/NC(=O)C23CC4CC(CC(C4)C2)C3)sc2ccccc21
[1]
  EC50: 0.57 µM

## Cn1/c(=N/NC(=O)OC2CCCC2)sc2cc(OC(F)(F)F)ccc21
[1]
  EC50: 0.029 µM

## Cn1/c(=N/NC(=O)C23CC4CC(CC(C4)C2)C3)sc2cc(F)c(F)cc21
[1]
  EC50: 0.021 µM

## Cn1/c(=N/NC(=O)C23CC4CC(CC(C4)C2)C3)sc2cc(C(F)(F)F)ccc21
[1]
  EC50: 0.16 µM
Mus musculus [8]
  Activity: inactive

## Cn1/c(=N/NC(=O)c2ccco2)sc2cc(OC(F)(F)F)ccc21
[1]
  EC50: 0.5 µM

## Cn1/c(=N/NC(=O)C23CC4CC(CC(C4)C2)C3)sc2cc(OC(F)(F)F)ccc21
[1]
  EC50: 0.025 µM
Mus musculus [10]
  Activity: Active

## Cn1/c(=N/NC(=O)C23CC4CC(CC(C4)C2)C3)sc2ccc(C(F)(F)F)cc21
[1]
  EC50: 0.053 µM
Mus musculus [8]
  Activity: inactive

## CC(=O)N/N=c1\sc2cc(OC(F)(F)F)ccc2n1C
[1]
  EC50: > 10 µM

## Cn1/c(=N/NC(=O)c2ccccc2)sc2cc(OC(F)(F)F)ccc21
[1]
  EC50: 0.26 µM

## Cn1/c(=N/NC(=O)C23CC4CC(CC(C4)C2)C3)sc2cccc(C(F)(F)F)c21
[1]
  EC50: 0.091 µM

## Cn1/c(=N/NC(=O)C23CC4CC(CC(C4)C2)C3)oc2ccccc21
[1]
  EC50: 2.7 µM

## Cn1/c(=N/NC(=O)C2CCCCC2)sc2cc(OC(F)(F)F)ccc21
[1]
  EC50: 0.028 µM

Reference: ChEMBL document CHEMBL1157731, “Novel KCNQ2/Q3 agonists as potential therapeutics for epilepsy and neuropathic pain” (J Med Chem, 2010)
